Assay outcomes from PubChem BioAssay.
Most compounds without a hit are left out; they make up all but 1.6% or so of the library.
TbMetRS inhib – blocks T. brucei methionyl-tRNA synthetase activity. purified T. brucei MetRS, ATP depletion, Kinase-Glo luminescence. inhibition, % at 11.9 µM. hit rate 0.4% among 360,000;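 active means inhibition above a per-plate cutoff of the control wells' mean inhibition plus 3 SD, cut at about 5.5% in these data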
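Assay system: T. brucei methionyl-tRNA synthetase, purified | Medium: HEPES buffer with MgCl2, KCl, DTT, spermine, BSA, pyrophosphatase | Compound: 11.9 µM single point | Incubation: 15 min enzyme-compound preincubation, 2 h reaction, 10 min detection, 25 °C | Measured by: Kinase-Glo luciferase luminescence reporting remaining unconsumed ATP | Measure: % inhibition normalized to control-well medians | Replication: Singlicate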
Arrestin-AP2 inh – blocks beta-arrestin peptide binding to AP2 adaptin. AID 504490. FITC-arrestin peptide / GST-AP2 beads, flow cytometry; AP2 beta2 appendage carries R879A mutation. hit rate 0.31% among 340,000. inhibition, % at 10 µM;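 active means inhibition above a set limit, near 3 SD of compounds lacking own fluorescence, cut at about 54% in these data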
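system = GST-tagged AP2 beta2-adaptin appendage (R879A) on 4 µm glutathione beads | reagent = FITC-labelled arrestin peptide probe, 50 nM final | schedule = compound with beads 12 min RT, then probe 1 h RT | signal = HyperCyt-sampled flow cytometry, FL1 channel, ex 488/em 535 nm | read-out = percent response from loss of bead-bound FITC fluorescence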
MT1-MMP act inh – blocks activation of human MT1-MMP; GFP/RFP ratio change, % at 20 µM; hit rate 0.061% among 360,000; HT1080 RFP-PRO-GFP cells, GFP/RFP ratio fluorescence, overnight; percent of plate control window, DMSO zero;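 active means GFP/RFP ratio change of at least 30% with cell ATP level not reduced by more than half and red fluorescence within 50% of control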
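Material: RFP-PRO-GFP reporter HT1080 cells. Dosing: single-point 20 µM compound, 1% DMSO. Controls: DMSO and RFP-L50D-GFP cell wells. Timing: cells overnight before dosing, compound overnight, 37 °C, 5% CO2. Measure: GFP/RFP fluorescence ratio.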
SKN-1 block – inhibitors of C. elegans SKN-1. inhibition, % at 21.8 µM. C. elegans VP596 Pgst-4::GFP/RFP ratio, acrylamide-induced, 24 h. hit rate 0.49% among 360,000;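 active means interference check ratio from 0.5 to 1.5 plus GFP to RFP signal ratio inhibition reaching or exceeding a fixed threshold, cut at about 30% in these data, passing the limit was not always enough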
Rin1 Abl inh – inhibitors of human Rin1-Abl protein interaction; AID 588664; TR-FRET Rin1/Abl binding, biochemical; inhibition, % at 7.35 µM; P00519+Q13671; hit rate 0.4% among 360,000; in the data active means inhibition above about 5%, passing the limit was not always enough
Target sequence (P00519 whole entry, looked up): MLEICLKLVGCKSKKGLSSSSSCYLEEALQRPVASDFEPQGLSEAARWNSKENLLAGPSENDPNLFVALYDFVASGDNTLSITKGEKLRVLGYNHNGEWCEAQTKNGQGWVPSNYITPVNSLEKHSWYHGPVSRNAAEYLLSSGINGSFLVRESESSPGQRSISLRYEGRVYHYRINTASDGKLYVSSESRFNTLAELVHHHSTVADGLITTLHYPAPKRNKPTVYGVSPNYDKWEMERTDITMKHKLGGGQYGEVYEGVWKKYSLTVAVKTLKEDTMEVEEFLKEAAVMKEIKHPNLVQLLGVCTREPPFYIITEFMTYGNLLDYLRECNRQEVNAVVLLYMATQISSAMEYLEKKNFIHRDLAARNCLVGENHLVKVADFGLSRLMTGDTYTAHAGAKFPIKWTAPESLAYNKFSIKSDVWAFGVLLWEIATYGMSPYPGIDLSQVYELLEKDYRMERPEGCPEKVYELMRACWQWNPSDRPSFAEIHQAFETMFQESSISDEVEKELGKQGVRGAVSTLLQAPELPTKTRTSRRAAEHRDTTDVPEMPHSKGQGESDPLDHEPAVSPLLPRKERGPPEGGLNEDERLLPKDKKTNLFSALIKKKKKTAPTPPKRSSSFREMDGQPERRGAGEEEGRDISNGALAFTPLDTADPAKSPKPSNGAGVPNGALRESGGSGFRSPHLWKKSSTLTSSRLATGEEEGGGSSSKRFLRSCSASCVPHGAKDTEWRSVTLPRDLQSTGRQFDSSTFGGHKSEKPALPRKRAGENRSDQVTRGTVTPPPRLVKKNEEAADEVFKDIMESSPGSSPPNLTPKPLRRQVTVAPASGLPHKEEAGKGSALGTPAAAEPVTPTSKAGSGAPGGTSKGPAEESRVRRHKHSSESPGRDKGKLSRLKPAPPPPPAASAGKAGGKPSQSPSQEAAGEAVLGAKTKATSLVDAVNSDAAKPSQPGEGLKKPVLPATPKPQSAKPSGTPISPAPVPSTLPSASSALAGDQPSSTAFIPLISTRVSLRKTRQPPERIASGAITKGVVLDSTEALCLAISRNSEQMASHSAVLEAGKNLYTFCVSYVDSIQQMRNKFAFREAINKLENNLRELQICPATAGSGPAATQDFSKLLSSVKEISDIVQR
Target sequence (Q13671 whole entry, looked up): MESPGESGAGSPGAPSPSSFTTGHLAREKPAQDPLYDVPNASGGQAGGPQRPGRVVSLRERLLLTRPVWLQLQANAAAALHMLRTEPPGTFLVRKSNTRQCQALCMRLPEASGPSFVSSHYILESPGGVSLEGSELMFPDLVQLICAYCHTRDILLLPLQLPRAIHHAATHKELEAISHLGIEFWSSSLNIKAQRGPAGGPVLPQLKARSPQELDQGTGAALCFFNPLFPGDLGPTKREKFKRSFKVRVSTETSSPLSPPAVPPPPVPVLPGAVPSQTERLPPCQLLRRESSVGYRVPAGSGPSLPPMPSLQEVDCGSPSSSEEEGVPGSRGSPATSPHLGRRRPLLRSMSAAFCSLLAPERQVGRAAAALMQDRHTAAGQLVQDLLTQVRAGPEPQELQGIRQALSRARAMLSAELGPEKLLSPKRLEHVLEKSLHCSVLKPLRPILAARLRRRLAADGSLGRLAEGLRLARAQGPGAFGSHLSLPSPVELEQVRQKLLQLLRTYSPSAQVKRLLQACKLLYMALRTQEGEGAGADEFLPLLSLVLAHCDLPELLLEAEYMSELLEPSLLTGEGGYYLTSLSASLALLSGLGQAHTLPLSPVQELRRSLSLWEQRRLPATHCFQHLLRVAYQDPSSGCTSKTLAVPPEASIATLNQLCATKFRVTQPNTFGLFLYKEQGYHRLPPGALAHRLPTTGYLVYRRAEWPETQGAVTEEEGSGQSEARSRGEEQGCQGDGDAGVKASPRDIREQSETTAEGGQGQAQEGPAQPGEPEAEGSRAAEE
Rin1-Abl confirm – Rin1-Abl interaction inhibition confirmation | shares compounds with Rin1 Abl inh | TR-FRET Rin1-Abl binding, purified proteins | inhibition, % at 7.35 µM | hit rate 49% among 1,300 | AID 602124
GFP quencher – quenches GFP fluorescence, counter-screen for Rin1-Abl inhibitors. shares compounds with Rin1 Abl inh. inhibitors/quenchers counterscreen. inhibition, % at 6.75 µM. hit rate 8.5% among 1,300. AID 602125;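 further: ABL1-eGFP fusion protein alone without its partner RIN1-SBP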
GFP quench dose – GFP fluorescence interference dose response. 230 tested, under 10 active. AID 602182. shares compounds with Rin1 Abl inh. GFP fluorescence interference/quenching counterscreen. IC50, µM; call rule not given here;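 further: ABL1-eGFP fusion protein alone without its RIN1 binding partner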
Of the large screens only hits and unclear results are named; the others gave an inactive call (follow-up assays come after a bar, where shown). Unless noted, no stated cut-off is given here; in the data, active means inhibition above about 6.5%; inactive means the rest.

CSc1nc2sc3c(c2c(=O)[nH]1)CCC3	Rin1 Abl inh 5.8 | Rin1-Abl confirm inactive | GFP quencher inactive
c1coc(CN2CNc3nc4ccccc4n3C2)c1	none
CC1=NN(c2ccc(C(=O)O)c(N)c2)C(=O)C1	Rin1 Abl inh 12 | Rin1-Abl confirm 7.1 | GFP quencher inactive
CCOc1ncccc1C(=O)Nc1ccc(C)c(S(=O)(=O)N2CCCCCC2)c1	none
COc1ccc(N2C(=O)c3ccccc3NC(=O)C2C(=O)NCCc2ccccc2F)cc1 (stereo not given)	none (no result: Arrestin-AP2 inh, Rin1 Abl inh)
CC1=NN(c2ccc(Cl)c(C(=O)O)c2)C(=O)C1	Rin1 Abl inh 7.2 | Rin1-Abl confirm inactive | GFP quencher inactive
C#CCOCCOCCOCCNc1nc(N2CCOCC2)nc(N2CCN(C(=O)[C@H](Cc3ccc(O)cc3)n3cc([C@@H](N)CC(C)C)nn3)CC2)n1	Rin1 Abl inh 14 | Rin1-Abl confirm 15 | GFP quencher inactive
O=C(NC1CCCCC1)c1cccnc1C(=O)O	Rin1 Abl inh 5.9 | Rin1-Abl confirm inactive | GFP quencher inactive
CN(NC(=O)c1ccccc1)C1=NS(=O)(=O)c2ccccc21	none
CC[C@]12c3[nH]c4ccc(Cl)cc4c3CCN1C(=O)[C@@H](CC(=O)NCC13CC4CC(CC(C4)C1)C3)C[C@@H]2C(=O)N1CCN(C(=O)c2ccco2)CC1	Rin1 Abl inh 21 | Rin1-Abl confirm 16 | GFP quencher inactive
Cc1ccc(Nc2nc(N)nc(CSc3nnc(-c4ccncc4)o3)n2)cc1	SKN-1 block 46, Rin1 Abl inh 9.6 | Rin1-Abl confirm 10 | GFP quencher inactive
CC(=O)Nc1ccc(NC(=O)C(C)OC(=O)CNC(=O)c2cccs2)cc1 (stereo not given)	none
O=C(O)c1cnn2c(-c3ccc(F)cc3)ccnc12	none
O=C(C(O)c1ccccc1)N1CCN(S(=O)(=O)c2ccc(F)c(F)c2)CC1 (stereo not given)	none (no result: Arrestin-AP2 inh, Rin1 Abl inh)
O=C1c2ccccc2C(=O)N1/N=C/c1ccc(O)c(O)c1	Rin1 Abl inh 11.1 | Rin1-Abl confirm inactive | GFP quencher inactive
COc1ccc(NS(=O)(=O)c2cc(N)ccc2N2CCCC2)cc1	none
CC12CN3CC(C)(CN(C1)C3c1ccccc1F)C2 (stereo not given)	Rin1 Abl inh 6.1 | Rin1-Abl confirm inactive | GFP quencher inactive
COc1cc(C(=O)N2CCCCC2c2cc(C(=O)NCc3cccnc3)no2)cc(OC)c1C (stereo not given)	none (no result: Arrestin-AP2 inh)
CC1(Cc2ccc3c(c2)OCO3)C(=O)Nc2c(Cl)ccc(Cl)c21 (stereo not given)	none (no result: Arrestin-AP2 inh)
CCCCCC[n+]1ccccc1/C=C/c1ccc(N(C)C)cc1	none (no result: Arrestin-AP2 inh)
COCCn1c(SCC(=O)Nc2ccc3c(c2)OCCO3)nc2ccccc2c1=O	Rin1 Abl inh 7.0 (no result: Arrestin-AP2 inh, MT1-MMP act inh) | Rin1-Abl confirm inactive | GFP quencher inactive
CCOc1ccc(/C=N/Nc2cc(N3CCOCC3)ncn2)c(O)c1	Rin1 Abl inh 8.3 (no result: Arrestin-AP2 inh) | Rin1-Abl confirm inactive | GFP quencher inactive
CC(=O)c1cccc(N(CC(=O)NC2CCCC2)C(=O)c2ccc(C)s2)c1	Rin1 Abl inh 7.5 | Rin1-Abl confirm inactive | GFP quencher inactive
CCOc1ccc(CCN2C(=O)C(=O)N([C@@H](CC(C)C)CN3CCC[C@H]3CN3C(=O)C(=O)NC[C@@H]3CC(C)C)C[C@@H]2Cc2ccc(O)cc2)cc1	none (no result: Arrestin-AP2 inh, Rin1 Abl inh)
COc1ccc(C2c3c(nc[nH]c3=O)Oc3nc[nH]c(=O)c32)cc1	Rin1 Abl inh 50 | Rin1-Abl confirm 64 | GFP quencher inactive | GFP quench dose inactive
Cc1cc(NC(=O)Cn2nc(C(F)(F)F)c3c2CCC3)no1	none
COc1ccc(NS(=O)(=O)c2ccc3c(c2)[C@H]2C=CC[C@H]2[C@@H](c2ccc(C(=O)O)cc2)N3)cc1	Rin1 Abl inh 9.2 | Rin1-Abl confirm 9.5 | GFP quencher 17
CCc1nc2c(OCc3ccc(F)cc3)cccn2c1N(C)C(=O)COc1ccccc1	none (no result: Arrestin-AP2 inh, MT1-MMP act inh)
NC(=O)c1cc(-c2ccccc2)nc(Oc2ccccc2)n1	Rin1 Abl inh 10.5 (no result: MT1-MMP act inh) | Rin1-Abl confirm inactive | GFP quencher inactive
